Results from different studies.
Protocols differ between the studies behind these lines.
Target: PAS domain-containing serine/threonine-protein kinase (PASK, Homo sapiens, UniProt Q96RG2)

SMILES	observed	action	technique	tested at	endpoint	result
CC(C)(C)c1nc(-c2cccc(NS(=O)(=O)c3c(F)cccc3F)c2F)c(-c2ccnc(N)n2)s1	enzyme activity	inhibitor	radiometric	1 µM	remaining activity	98%
Cc1ccc(NC(=O)c2ccc(C)c(C(F)(F)F)c2)cc1C#Cc1nn(C2CCC(O)CC2)c2ncnc(N)c12 (stereo not shown)	cell-free assay			10 µM	remaining signal	113%
CNC(=O)c1cc(Oc2ccc(NC(=O)Nc3ccc(Cl)c(C(F)(F)F)c3)cc2)ccn1	enzyme activity	inhibitor		10 µM	inhibition	-9%
COc1cc2ncnc(Nc3ccc(Oc4ccccc4)cc3C)c2cc1OC	enzyme activity	inhibitor		1 µM	inhibition	-2%
N#CCCc1ccc2c(c1)-c1[nH]c3ccc([N+](=O)[O-])cc3c1CC(=O)N2	cell-free assay			0.5 µM	remaining signal	96.9%
CCCOc1ccc(OC)c(F)c1C(=O)c1ccc(C(=O)N[C@@H]2CNC[C@H]2NC(=O)c2ccc3[nH]ncc3c2)cc1	enzyme activity	inhibitor		10 µM	remaining activity	6%
Cc1cc(NC(=O)c2cccc3cc(-c4cccc5[nH]nc(N)c45)ccc23)ccc1F	enzyme activity	inhibitor		0.1 µM	activity vs control	89%
Cc1ccc(Nc2nccc(N(C)c3ccc4c(C)n(C)nc4c3)n2)cc1S(N)(=O)=O	enzyme activity	inhibitor		0.3 µM	inhibition	-1%
CC/C(=N\NC(=O)NCc1cccc(O)c1)c1ccc(O)c(C)c1O	enzyme activity	inhibitor		0.1 µM	inhibition	-0.2%
O=C(Nc1cnn(-c2csc(C(=O)NC3COC3)c2)c1)Nc1ccccc1Cl	enzyme activity	inhibitor		5 µM	remaining activity	96.3%
CCN(CC)CCNC(=O)c1c(C)[nH]c(/C=C2\C(=O)Nc3ccc(F)cc32)c1C	enzyme activity	inhibitor		10 µM	inhibition	19%
Cc1sc(C(=O)NC2COC2)cc1-n1cc(NC(=O)Nc2c(F)cccc2Cl)cn1	enzyme activity	inhibitor		10 µM	remaining activity	96.1%
CCN(CC)c1ccc(C2=NNC(=O)CC2C)cc1[N+](=O)[O-] (stereo not shown)	enzyme activity	inhibitor		10 µM	remaining activity	98%
